Hits are enriched below; roughly 3.4% of the tested compounds scored in any of these assays.
APOBEC3G inh: blocks human APOBEC3G single-stranded DNA deamination; Q9HC16; recombinant A3G, ssDNA deamination FAM/TAMRA fluorescence; inhibition, % at 20 µM; hit rate 0.28% among 330,000; AID 493012;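 active = inhibition of at least 40% at 20 µM, with no more than 30% in the related APOBEC3A deaminase screen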;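 also: plate controls were DMSO wells with A3G for no effect and wells lacking A3G enzyme for full effect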
A3A deaminase: human APOBEC3A DNA deaminase inhibition; P31941; recombinant A3A, FAM/TAMRA ssDNA deamination fluorescence; inhibition, % at 20 µM; hit rate 0.41% among 330,000;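 active = at least 40% inhibition at 20 µM here, with at most 30% in a related deaminase screen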;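 also: plate controls were A3A with DMSO for no effect and wells lacking A3A enzyme for full effect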
Arr AP2 block: blocks beta-arrestin peptide binding to AP2 adaptin; hit rate 0.31% among 340,000; FITC-arrestin peptide / GST-AP2 beads, flow cytometry; AP2 beta2 appendage carries R879A mutation; inhibition, % at 10 µM;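 active = inhibition above a set limit, near 3 SD of compounds lacking own fluorescence, cut at about 54% in these data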;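 also: plate controls were DMSO wells for no effect and 5 µM unlabelled arrestin peptide for full effect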
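System: GST-AP2 R879A glutathione beads | Also added: FITC-arrestin peptide, 50 nM | Times: 12 min plus 1 h, RT | Signal: Bead flow cytometry, FITC channel | Buffer or medium: PBS with 0.05% Tween 20 and 0.1% BSA | Read-out basis: Percent drop in bead-associated FITC signal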
AHR activator: human AHR activation | activation, % at 5 µM | AID 2796 | hit rate 2.5% among 320,000 | AHR-responsive luciferase reporter cells, luminescence; in the data active = activation above about 47%;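 also: 0% = vehicle wells and 100% = reference agonist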
Target sequence (P35869 whole entry, looked up): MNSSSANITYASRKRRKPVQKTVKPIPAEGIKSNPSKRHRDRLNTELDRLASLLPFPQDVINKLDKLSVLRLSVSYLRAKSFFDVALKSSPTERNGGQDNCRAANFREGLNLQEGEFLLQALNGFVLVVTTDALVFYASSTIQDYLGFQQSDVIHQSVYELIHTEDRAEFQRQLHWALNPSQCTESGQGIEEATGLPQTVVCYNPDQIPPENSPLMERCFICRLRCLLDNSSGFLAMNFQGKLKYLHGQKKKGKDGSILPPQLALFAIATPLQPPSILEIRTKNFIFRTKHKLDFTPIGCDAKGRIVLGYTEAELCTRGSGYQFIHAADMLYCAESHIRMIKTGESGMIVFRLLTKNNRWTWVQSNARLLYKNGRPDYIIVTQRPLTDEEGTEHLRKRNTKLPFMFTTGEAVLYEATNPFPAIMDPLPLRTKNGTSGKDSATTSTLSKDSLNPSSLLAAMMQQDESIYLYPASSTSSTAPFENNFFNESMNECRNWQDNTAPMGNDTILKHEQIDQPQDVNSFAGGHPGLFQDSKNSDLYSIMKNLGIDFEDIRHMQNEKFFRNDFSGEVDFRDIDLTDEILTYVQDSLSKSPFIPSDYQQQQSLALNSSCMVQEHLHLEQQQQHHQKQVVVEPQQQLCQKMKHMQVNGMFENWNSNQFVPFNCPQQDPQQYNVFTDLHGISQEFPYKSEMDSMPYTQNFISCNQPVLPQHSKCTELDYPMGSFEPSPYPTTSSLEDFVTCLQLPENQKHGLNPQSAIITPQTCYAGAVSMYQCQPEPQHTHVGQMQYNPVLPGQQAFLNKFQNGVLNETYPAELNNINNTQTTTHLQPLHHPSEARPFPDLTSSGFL
PolyA inh: inhibitors of polyadenylation in S. cerevisiae; AID 1875; hit rate 0.02% among 300,000; S. cerevisiae SKY197-pL101 polyadenylation reporter, beta-gal luminescence; efflux-impaired pdr1/pdr3 knockout yeast; score 100 = 6 SD above DMSO; activity score, % at 12 µM;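 active = lowest replicate activity score at least 50, where 100 means six control SD above control mean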;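 also: yeast exposed to compound for 9 h at 30 °C; higher score means more reporter readthrough which indicates perturbed polyadenylation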
UCH37 DUB inh: human UCH37 deubiquitinating enzyme inhibition; hit rate 0.33% among 330,000; AID 588478; purified proteasome/UCH37, Ub-AMC cleavage fluorescence; inhibition, % (concentration not given with the values);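 active = mean inhibition over replicate wells above about 20%, limit read from the data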;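 also: 0% = compound-free wells with enzyme and 100% = wells lacking proteasome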
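Signal – fluorescence, ex 355 nm, em 460 nm · System – Proteasome-bound UCH37 · Input – 0.15 nM proteasome as dispensed · Timing – 30 min preincubation with enzyme, 25 min cleavage at room temperature · Read-out basis – percent inhibition of cleavage signal versus uninhibited and no-proteasome wells · Medium – Tris-HCl pH 7.4 with ATP-MgCl2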
An asterisk follows results filed as active; . = no result given.

SMILES	APOBEC3G inh	A3A deaminase	Arr AP2 block	AHR activator	PolyA inh	UCH37 DUB inh
CCN1c2ccccc2NC2C1C(C(C)=O)C(=O)N2c1ccc(Cl)cc1 (configuration not stated)	-15.0	-7.4	-1.4	82.9*	-16.9	0.9
COc1cccc(N(C(=O)c2ccco2)c2nc(-c3sc(NC(=O)c4ccco4)nc3C)cs2)c1	-7.9	-5.5	2.1	65.1*	33.3	-10.7
O=C(Nc1cc(Cl)ccc1-n1cncn1)c1ccc([N+](=O)[O-])s1	3.5	17.5	-3.0	68.4*	-4.4	2.1
O=C(CSC1=NNC(c2ccccn2)S1)Nc1ccc(C(F)(F)F)cc1 (configuration not stated)	-5.3	-5.3	-10.6	53.3*	-7.6	9.1
COc1ccc(C=NNc2nc3ccccc3o2)cc1OC	.	.	.	.	.	-4.7
CC(=O)N1CCc2cc(N=NC3=C(O)CC(C)(C)CC3=O)ccc21	-6.4	0.8	0.9	0.1	-16.6	23.6*
CC(=NNC(=O)c1ccc(Cl)cc1)c1cccs1	.	.	.	.	.	4.4
Nc1nonc1C(=O)NN=Cc1ccc(-c2cccc(C(=O)O)c2)o1	.	.	.	.	.	-38.0
COc1cc2ccccc2cc1C(=O)Nc1ccc(Cl)cn1	-3.8	-3.8	41.1	52.5*	13.0	-28.1
O=C(N/N=C/c1cc2c(cc1Br)OCO2)c1cccnc1	-12.0	-4.5	22.1	48.2*	-6.9	.
Cc1ccc(C(=O)NN=Cc2cc3c(cc2Br)OCO3)s1	.	.	.	.	.	-55.8
Cc1nn(-c2ccc(Cl)cc2)c2sc(C(=O)N3CCN(c4ccccn4)CC3)cc12	-3.5	-1.5	0.4	76.8*	-8.7	0.8
Cc1ccccc1C(=O)NN=Cc1ccncc1	.	.	.	.	.	4.2
C(=C\c1ccc2ccccc2n1)/c1ccccc1	-5.3	-1.4	-14.5	41.4	-22.7	-4.4
O=C(CCc1ccccc1Cl)Nc1cc(S(=O)(=O)N2CCOCC2)ccc1N1CCCC1	.	.	30.2	.	.	-1.2
CCCc1nc2c(C)cc(C)cc2c(N)c1CC	-1.6	3.3	-0.8	47.2*	-2.2	-46.6
Cn1cc(C(=O)c2ccc(Cl)cc2Cl)cc1C(=O)NN=C(N)COc1ccc(F)cc1	.	.	.	.	.	0.1
CCC(=O)Nc1nc(-c2ccccc2)nc(SC)c1C(C)=O	-8.8	5.0	6.9	17.9	-0.5	1.1
Cc1ccc(N2CCN(c3ccc(NCc4nc5ccccc5n4C)cc3)CC2)cc1	-0.2	-0.4	25.1	65.9*	5.5	.
Cc1ccc(SCc2cc(=O)[nH]c(N3CCN(C)CC3)n2)cc1	0.7	1.7	-2.7	2.1	15.1	27.5*
Cc1cnn(-c2cc(NN=Cc3ccc(F)cc3)ncn2)c1	.	.	.	.	.	5.0
COc1ccc(OC)c(Nc2nc(-c3sc(NC(=O)c4ccccc4)nc3C)cs2)c1	-10.4	-3.1	.	54.5*	-5.9	.
Cc1ccc(S(=O)(=O)N2CCC(C(=O)Nc3nnc(-c4ccco4)s3)CC2)cc1	5.0	0.5	14.3	1.8	-10.1	0.2
COc1ccc(Cl)cc1Nc1nc(C)cc(C)c1C(N)=O	-0.3	1.2	6.3	59.5*	15.5	-8.5
COC(=O)C(=NNc1ccccc1Cl)Sc1nnc(C(O)c2ccccc2)n1-c1ccccc1 (configuration not stated)	.	.	.	.	.	2.4
Cc1c(Cl)cccc1NC(=S)N=Nc1c(O)n(CN2CCOCC2)c2ccccc12	-1.1	-0.5	-3.0	53.1*	.	.
CCOC(=O)c1[nH]c2ccccc2c1NC(=O)CC	-6.8	-3.6	4.4	59.9*	-1.1	0.6
Fc1ccc2cc(-c3ccsc3)ncc2c1	-4.7	-0.6	26.2	50.7*	.	-291.7
O=C1C=C(c2ccccc2)CC(/C=C/c2ccccc2)C1 (configuration not stated)	-8.3	1.5	-5.8	75.2*	-6.8	.
COc1cc(/C=N/N2CCCCC2)cc([N+](=O)[O-])c1O	-3.1	3.9	13.4	0.1	-17.3	.

Assay outcomes from PubChem.
